ChEMBL document CHEMBL4414566, “Cytotoxicity and Anti-inflammatory Properties of Apigenin-Derived Isolaxifolin” (J Nat Prod, 2019)
Activity calls are given as the source filed them. The rule behind the calls is not given here.

Legend:
[1] = tested on: RAW264.7; experiment: Inhibition of nitric oxide production in mouse RAW264.7 cells at 0.8 to 3.1 uM measured after 24 hrs by griess reagent based assay; assay type: functional, cell-based
[2] = tested on: MDA-MB-231; experiment: Induction of cell cycle arrest in human MDA-MB-231 cells assessed as increase in accumulation of cells at G0/G1 phase incubated for 48 hrs by PI/RNase staining based flow cytometric analysis; assay type: functional
Summary of the method: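 Cells grown 24 h in DMEM/10% FBS at 37 °C, 5% CO2, then exposed 48 h to 8.6, 12.4 or 17.3 μM. Pelleted, fixed in 75% ethanol at −20 °C overnight, stained with PI-containing RNase 15 min in the dark at ambient temperature. About 10 000 cells per well analysed by flow cytometry. Triplicate, mean ± SD.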

[3] = tested on: L02; experiment: Cytotoxicity against human LO2 cells assessed as reduction in cell viability at 6.2 to 30.9 uM incubated for 48 hrs by methylene blue assay; assay type: cell-based; details: l02, 48 h
Summary of the method: (§1)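 MDA-MB-231, MCF-7, HepG2 and LNCaP cells were grown in DMEM; HCT-116 and LO-2 in RPMI-1640; all with 10% FBS at 37 °C, 5% CO2. Cells seeded at 1.5 × 10^5 cells/mL and incubated overnight (~12 h), then exposed to 6.2–30.9 μM or 23.1–185.0 μM (final DMSO <0.1%) for 48 h. Read by methylene blue staining; viability = Abs treated/Abs untreated × 100%, triplicate.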

[4] = tested on: MDA-MB-231; experiment: Induction of apoptosis in human MDA-MB-231 cells assessed as necrotic cells at 12.4 uM incubated for 48 hrs by annexin V-FITC/PI based flow cytometric analysis (Rvb= 0.74%); assay type: functional
[5] = tested on: RAW264.7; experiment: Antiinflammatory activity against LPS-activated mouse RAW264.7 cells assessed as reduction in IL6 mRNA expression at 3.1 uM preincubated with LPS for 24 hrs followed by compound addition and measured after 24 hrs by qRT-PCR analysis; assay type: functional, cell-based
Summary of the method: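 RAW 264.7 cells (DMEM, 10% FBS, 37 °C, 5% CO2) seeded at 1 × 10^5/well and held 4 h. LPS 1.0 μg/mL was added for 24 h, then medium was replaced with test agent (0.8, 1.6, 3.1 μM or 2.3, 4.6, 9.2 μM) for 24 h. TNF-α and IL-6 transcripts were quantified by real-time qPCR against GAPDH. Triplicates, mean ± SD.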

[6] = tested on: MDA-MB-231; experiment: Induction of mitochondrial membrane potential loss in human MDA-MB-231 cells cell population with mitochondrial membrane potential collapse by measuring green fluorescence at 8.6 uM incubated for 48 hrs by JC1 staining based flow cytometric analysis (reference value: 7.96%); assay type: functional
Summary of the method: (§2)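 MDA-MB-231 cells in DMEM/10% FBS exposed 48 h to 0, 8.6, 12.4 or 17.3 μM. Harvested cells stained with JC-1 for 15 min in the dark, then analysed by flow cytometry. Excitation 488 nm; green emission read at 525 nm, red at 590 nm. Output given as percent green-to-red fluorescence intensity ratio. Triplicate, mean ± SD.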

[7] = tested on: HCT-116; experiment: Antiproliferative activity against human HCT116 cells assessed as cell viability at >34.6 uM incubated for 48 hrs by methylene blue assay relative to control; assay type: functional; summary of the method: as §1
[8] = tested on: MDA-MB-231; experiment: Induction of apoptosis in human MDA-MB-231 cells assessed as increase in nuclear chromatin condensation incubated for 48 hrs by Hoechst 33258 staining based fluorescence microscopic method; assay type: functional, cell-based
Summary of the method: (§3)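 MDA-MB-231 cells were grown 24 h and treated with 8.6, 12.4 or 17.3 μM for 48 h. They were then fixed 10 min, washed three times in PBS and stained 5 min with Hoechst 33258. Nuclear condensation was imaged by fluorescence microscopy (excitation 350 nm, emission 460 nm).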

[9] = tested on: MDA-MB-231; experiment: Induction of cell cycle arrest in human MDA-MB-231 cells assessed as accumulation of cells at G0/G1 phase at 12.4 uM incubated for 48 hrs by PI/RNase staining based flow cytometric analysis (reference value: 50.4%); assay type: functional
Summary of the method: (§4)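 Cell-cycle analysis: MDA-MB-231 cells were preincubated 24 h, then treated with 8.6, 12.4 or 17.3 μM for 48 h. Cells were pelleted, fixed in 75% ethanol at −20 °C overnight, and stained with PI/RNase for 15 min in the dark at ambient temperature. About 10 000 cells per well were analyzed by flow cytometry for DNA content.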

[10] = tested on: MDA-MB-231; experiment: Induction of cell cycle arrest in human MDA-MB-231 cells assessed as accumulation of cells at S phase at 17.3 uM incubated for 48 hrs by PI/RNase staining based flow cytometric analysis (reference value: 39.2%); assay type: functional; summary of the method: as §4
[11] = tested on: MDA-MB-231; experiment: Induction of cell cycle arrest in human MDA-MB-231 cells assessed as accumulation of cells at G2/M phase at 12.4 uM incubated for 48 hrs by PI/RNase staining based flow cytometric analysis (reference value: 10.4%); assay type: functional; summary of the method: as §4
[12] = tested on: MDA-MB-231; experiment: Induction of mitochondrial membrane potential loss in human MDA-MB-231 cells cell population with mitochondrial membrane potential collapse by measuring green fluorescence at 12.4 uM incubated for 48 hrs by JC1 staining based flow cytometric analysis (reference value: 7.96%); assay type: functional; summary of the method: as §2
[13] = tested on: MDA-MB-231; experiment: Induction of apoptosis in human MDA-MB-231 cells assessed as necrotic cells at 17.3 uM incubated for 48 hrs by annexin V-FITC/PI based flow cytometric analysis (Rvb= 0.74%); assay type: functional
[14] = tested on: MDA-MB-231; experiment: Antiproliferative activity against human MDA-MB-231 cells assessed as cell viability at 17.3 uM incubated for 48 hrs by methylene blue assay relative to control; assay type: functional; details: MDA-MB-231, 48 h, read-out: Activity; summary of the method: as §1
[15] = tested on: MDA-MB-231; experiment: Induction of mitochondrial membrane potential loss in human MDA-MB-231 cells incubated for 48 hrs by JC1 staining based flow cytometric analysis; assay type: functional, cell-based; summary of the method: as §2
[16] = tested on: MDA-MB-231; experiment: Induction of apoptosis in human MDA-MB-231 cells assessed as viable cells at 8.6 uM incubated for 48 hrs by annexin V-FITC/PI based flow cytometric analysis (Rvb= 96.21%); assay type: functional; details: MDA-MB-231, 48 h, read-out: Activity
[17] = tested on: LNCaP; experiment: Antiproliferative activity against human LNCAP cells assessed as cell viability at >30.9 uM incubated for 48 hrs by methylene blue assay relative to control; assay type: functional; summary of the method: as §1
[18] = tested on: MDA-MB-231; experiment: Induction in apoptosis in human MDA-MB-231 cells assessed as apoptotic cell bodies formation at 17.3 uM incubated for 48 hrs by Hoechst 33258 staining based fluorescence microscopic method; assay type: functional; summary of the method: as §3
[19] = tested on: MDA-MB-231; experiment: Induction of apoptosis in human MDA-MB-231 cells assessed as early apoptotic cells at 12.4 uM incubated for 48 hrs by annexin V-FITC/PI based flow cytometric analysis (Rvb= 0.24%); assay type: functional
[20] = tested on: MDA-MB-231; experiment: Induction of cell cycle arrest in human MDA-MB-231 cells assessed as accumulation of cells at G0/G1 phase at 8.6 uM incubated for 48 hrs by PI/RNase staining based flow cytometric analysis (reference value: 50.4%); assay type: functional; summary of the method: as §4
[21] = tested on: MDA-MB-231; experiment: Induction of mitochondrial membrane potential loss in human MDA-MB-231 cells assessed as cell population with intact mitochondrial membrane potential by measuring red fluorescence at 17.3 uM incubated for 48 hrs by JC1 staining based flow cytometric analysis (reference value: 92.04%); assay type: functional; summary of the method: as §2

With `CC(C)=CCc1c2c(c(O)c3c(=O)cc(-c4ccc(O)cc4)oc13)C=CC(C)(C)O2` [LAXIFOLIN] the inhibition [1] was “Active”, the Activity [2] was “Dose-dependent effect” and the Activity [3] was “Non-Toxic”. For the same compound, the Activity [4] was 1.19%, the Activity [5] was “Active” and the Activity [6] was 16.49%. For the same compound, the Activity [7] was 20%, the Activity [8] was “Dose-dependent effect” and the Activity [9] was 60.2%. For the same compound, the Activity [10] was 26.8%, the Activity [11] was 11.6% and the Activity [12] was 15.7%. The Activity [13] was 5.57%, the viability at 17.3 µM [14] was 20% and the Activity [15] was “Dose-dependent effect”. For the same compound, the viability at 8.6 µM [16] was 88.3%, the Activity [17] was 20% and the Activity [18] was “Active”. For the same compound, the Activity [19] was 0.58%, the Activity [20] was 59.5% and the Activity [21] was 73.25%.
